Common to all, as to type: functional
The test system of one assay is Salmonella typhi. In words: Antimicrobial activity against Salmonella typhi at 400 ug/ml after 48 hrs by disc-diffusion assay. The settings on record: for inhibition zone (IZ): Salmonella enterica subsp. enterica serovar Typhi; for zone of inhibition at 400 µg/mL: Salmonella enterica, read-out: IZ. The essentials: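 Disc diffusion. A few colonies were grown in nutrient broth for 2.5 h, then spread evenly on dried agar plates. Sterile 6 mm paper discs impregnated with compound were placed on the surface. Plates were incubated at 37 °C and the inhibition zone diameter in mm was read at 48 h. A DMF-only disc served as the negative control and chloramphenicol as the standard.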

The test system of a further assay is Bacillus anthracis. The experiment in a line: Antimicrobial activity against Bacillus anthracis at 400 ug/ml after 48 hrs by disc-diffusion assay. The settings on record: for zone of inhibition at 400 µg/mL: read-out: IZ. For orientation: Agar diffusion results depend on both activity and mobility in agar.
A further assay concerns Staphylococcus aureus. The experiment in a line: Antimicrobial activity against Staphylococcus aureus at 400 ug/ml after 48 hrs by disc-diffusion assay. The settings on record: for zone of inhibition at 400 µg/mL: read-out: IZ. The gist of the method:
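Bacteria were grown 2.5 h in nutrient broth and spread evenly over dried agar plates. Sterile 6 mm paper discs were impregnated with 400 µg/mL compound and placed on the inoculated surface. A DMF solvent-only disc served as negative control and chloramphenicol as reference. Plates were incubated at 37 °C and inhibition zone diameter (mm) was read at 48 h.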

The test system of another assay is Candida albicans. In words: Antimicrobial activity against Candida albicans after 72 hrs by broth dilution assay. The gist of the method:
(§1)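 Tube broth dilution in Sabouraud's Dextrose medium. Compound was dissolved in DMF and tested over 15.62 to 8000 µg/mL. Tubes were inoculated with fungal culture suspension and incubated at 25 °C for 72 h alongside a control. MIC was taken as the lowest concentration giving no turbidity.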
For orientation: Dilution methods test growth across graded concentrations, often in twofold steps.

Another assay concerns Aspergillus niger. The experiment in a line: Antimicrobial activity against Aspergillus niger after 72 hrs by broth dilution assay. The essentials: as §1
Another assay deals with Aspergillus fumigatus. In words: Antimicrobial activity against Aspergillus fumigatus after 72 hrs by broth dilution assay. The gist of the method: as §1

Converted amounts (≈) assume the structure as drawn. The source made the active and inactive calls. The rule behind the calls is not given here.

One may read the MIC as the lowest concentration that inhibits growth of the organism.

As for `COc1cc([C@@H]2[C@H](Cl)C(=O)N2NC(=O)CC(=O)Nc2ccccc2[N+](=O)[O-])ccc1OC(C)=O`, in the assay with Salmonella typhi, the “inhibition zone (IZ)” value is “inactive”. In addition, the zone of inhibition at 400 µg/mL with Bacillus anthracis came out at 17 mm; in the assay with Staphylococcus aureus it was 11 mm. Further, the minimum inhibitory concentration (MIC) was 2000 mg/L (≈ 4.07 mM) against Candida albicans and 4000 mg/L (≈ 8.15 mM) with Aspergillus niger.
Take `O=C1[C@@H](Cl)[C@@H](c2cc(/N=N/c3ccc([N+](=O)[O-])cc3)ccc2O)N1c1ccccc1`: in the assay on Salmonella typhi, the “inhibition zone (IZ)” value was “inactive”. Moreover, the zone of inhibition at 400 µg/mL in the assay with Bacillus anthracis stood at 10 mm; in the assay on Staphylococcus aureus, 8 mm. Further, in the assay on Aspergillus fumigatus, the MIC entry is “inactive”. Besides, the MIC with Candida albicans came out at 2000 mg/L (≈ 4.73 mM); with Aspergillus niger it was 4000 mg/L (≈ 9.46 mM).
As to `COc1cc([C@@H]2[C@H](Cl)C(=O)N2NC(=O)CC(=O)Nc2ccc([N+](=O)[O-])cc2)ccc1OC(C)=O`, the “inhibition zone (IZ)” value in the assay on Salmonella typhi and with Staphylococcus aureus was “inactive” throughout. For the same compound, in the assay on Bacillus anthracis, the zone of inhibition at 400 µg/mL amounted to 12 mm. In addition, the MIC with Candida albicans is 1000 mg/L (≈ 2.04 mM); against Aspergillus niger, 4000 mg/L (≈ 8.15 mM).
As to `O=C1[C@@H](Cl)[C@@H](c2cc(/N=N/c3cccc([N+](=O)[O-])c3)ccc2O)N1c1ccccc1`, the zone of inhibition at 400 µg/mL with Salmonella typhi turned out to be 18 mm; in the assay with Bacillus anthracis it was 31 mm; in the assay on Staphylococcus aureus it was 24 mm. In addition, the MIC against Candida albicans came out at 1000 mg/L (≈ 2.37 mM); against Aspergillus niger, 4000 mg/L (≈ 9.46 mM).
In the case of `O=C(N[C@H](CO)[C@H](O)c1ccc([N+](=O)[O-])cc1)C(Cl)Cl` [CHLORAMPHENICOL], the zone of inhibition at 400 µg/mL with Salmonella typhi worked out at 36 mm; in the assay on Bacillus anthracis, 34 mm; with Staphylococcus aureus it was 32 mm. Further, the MIC entry with Aspergillus fumigatus, with Candida albicans and in the assay on Aspergillus niger was “inactive” throughout.
`COc1cc([C@@H]2[C@H](Cl)C(=O)N2NC(=O)CC(=O)Nc2ccc(Cl)cc2)ccc1OC(C)=O`: the zone of inhibition at 400 µg/mL in the assay on Salmonella typhi is 29 mm; in the assay on Bacillus anthracis, 34 mm; with Staphylococcus aureus it was 30 mm. Further, the MIC in the assay on Candida albicans was 31.2 mg/L (≈ 0.0651 mM); in the assay on Aspergillus niger, 1000 mg/L (≈ 2.08 mM).
In the case of `COc1cc([C@@H]2[C@H](Cl)C(=O)N2NC(=O)CC(=O)Nc2ccccc2Cl)ccc1OC(C)=O`, the “inhibition zone (IZ)” value in the assay with Salmonella typhi was “inactive”. The zone of inhibition at 400 µg/mL is 21 mm in the assay on Bacillus anthracis and 12 mm in the assay on Staphylococcus aureus. The MIC in the assay on Candida albicans was found to be 500 mg/L (≈ 1.04 mM); with Aspergillus niger, 1000 mg/L (≈ 2.08 mM).
Regarding `O=C1[C@@H](Cl)[C@@H](c2cc(/N=N/c3cccc([N+](=O)[O-])c3)ccc2O)N1c1ccc(Br)cc1`, the results for the zone of inhibition at 400 µg/mL with Salmonella typhi, in the assay on Bacillus anthracis and in the assay on Staphylococcus aureus were 8 mm, 17 mm and 11 mm, respectively. In the assay with Candida albicans, the MIC result was “inactive”. The compound further gave an MIC against Aspergillus niger of 4000 mg/L (≈ 7.97 mM).
Take `O=C1[C@@H](Cl)[C@@H](c2cc(/N=N/c3ccc([N+](=O)[O-])cc3)ccc2O)N1c1ccc(F)cc1`: the “inhibition zone (IZ)” value in the assay with Salmonella typhi and with Staphylococcus aureus was “inactive” each time. Also, the zone of inhibition at 400 µg/mL in the assay with Bacillus anthracis is 12 mm. In addition, the values for the minimal inhibitory concentration (MIC) in the assay with Candida albicans and in the assay on Aspergillus niger were 2000 mg/L (≈ 4.54 mM) and 4000 mg/L (≈ 9.07 mM), respectively.
Regarding `O=C1[C@@H](Cl)[C@@H](c2cc(/N=N/c3cccc([N+](=O)[O-])c3)ccc2O)N1c1ccc(F)cc1`, the values for the zone of inhibition at 400 µg/mL with Salmonella typhi, in the assay with Bacillus anthracis and in the assay with Staphylococcus aureus were 21 mm, 28 mm and 29 mm, respectively. For the same compound, the MIC against Candida albicans is 62.5 mg/L (≈ 0.142 mM); with Aspergillus niger it was 500 mg/L (≈ 1.13 mM).
For the compound `O=C1[C@@H](Cl)[C@@H](c2cc(/N=N/c3cccc([N+](=O)[O-])c3)ccc2O)N1c1ccc(Cl)cc1`, the figures for the zone of inhibition at 400 µg/mL in the assay with Salmonella typhi, with Bacillus anthracis and in the assay with Staphylococcus aureus were 27 mm, 32 mm and 30 mm, respectively. Moreover, the results for the MIC against Candida albicans and against Aspergillus niger were 125 mg/L (≈ 0.273 mM) and 1000 mg/L (≈ 2.19 mM), respectively.
Taken in the same sequence, the figures for `COc1cc([C@@H]2[C@H](Cl)C(=O)N2NC(=O)CC(=O)Nc2cccc([N+](=O)[O-])c2)ccc1OC(C)=O` were 31 mm, 33 mm, 27 mm, 62.5 mg/L (≈ 0.127 mM) and 2000 mg/L (≈ 4.07 mM).
As to `COc1cc([C@@H]2[C@H](Cl)C(=O)N2NC(=O)CC(=O)Nc2cccc(Cl)c2)ccc1OC(C)=O`, the zone of inhibition at 400 µg/mL in the assay on Salmonella typhi was 17 mm; in the assay on Bacillus anthracis, 22 mm; in the assay on Staphylococcus aureus, 26 mm. The MIC in the assay on Candida albicans worked out at 125 mg/L (≈ 0.26 mM); against Aspergillus niger, 2000 mg/L (≈ 4.16 mM).
In the case of `O=C1[C@@H](Cl)[C@@H](c2cc(/N=N/c3ccc([N+](=O)[O-])cc3)ccc2O)N1c1ccc(Br)cc1`, the “inhibition zone (IZ)” value with Salmonella typhi and with Staphylococcus aureus was “inactive” each time. Also, the zone of inhibition at 400 µg/mL in the assay on Bacillus anthracis came to 8 mm. Moreover, the MIC entry with Aspergillus fumigatus is “inactive”. Besides, the MIC in the assay on Candida albicans and with Aspergillus niger was 4000 mg/L (≈ 7.97 mM) each time.
For `OC(Cn1cncn1)(Cn1cncn1)c1ccc(F)cc1F` [FLUCONAZOLE], the “inhibition zone (IZ)” value in the assay on Salmonella typhi, in the assay with Bacillus anthracis and with Staphylococcus aureus was “inactive” throughout. Further, the MIC with Candida albicans came to 250 mg/L (≈ 0.816 mM); against Aspergillus niger it was 2000 mg/L (≈ 6.53 mM).
With `O=C1[C@@H](Cl)[C@@H](c2cc(/N=N/c3ccc([N+](=O)[O-])cc3)ccc2O)N1c1ccc(Cl)cc1`, the zone of inhibition at 400 µg/mL in the assay with Salmonella typhi turned out to be 10 mm; in the assay with Bacillus anthracis, 21 mm; in the assay with Staphylococcus aureus, 17 mm. Besides, the MIC result in the assay on Aspergillus fumigatus is “inactive”. In addition, the MIC in the assay with Candida albicans is 250 mg/L (≈ 0.547 mM); against Aspergillus niger, 2000 mg/L (≈ 4.37 mM).
`COc1cc([C@@H]2[C@H](Cl)C(=O)N2NC(=O)CC(=O)Nc2ccccc2)ccc1OC(C)=O`: the “inhibition zone (IZ)” value in the assay on Salmonella typhi and in the assay on Bacillus anthracis was “inactive” each time. Further, the zone of inhibition at 400 µg/mL in the assay on Staphylococcus aureus amounted to 10 mm. Moreover, the values for the MIC against Candida albicans and in the assay on Aspergillus niger were 1000 mg/L (≈ 2.24 mM) and 4000 mg/L (≈ 8.97 mM), respectively.

(Values after ChEMBL document CHEMBL1143785, “N/C-4 substituted azetidin-2-ones: synthesis and preliminary evaluation as new class of antimicrobial agents” (2007).)
